Measured values as given in ChEMBL document CHEMBL1144415, “Identification of novel low molecular weight CXCR4 antagonists by structural tuning of cyclic tetrapeptide scaffolds” (J Med Chem, 2005).

Key:
[1] = target: T1, C-X-C chemokine receptor type 4 (Homo sapiens, UniProt P61073); assay: Inhibition of [125I]SDF-1 binding to C-X-C chemokine receptor type 4 (CXCR4) expressed in CHO cells; type: cell-based
In short: (§1)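 Stable CXCR4-expressing CHO transfectants harvested with trypsin-EDTA, recovered 4 to 5 h in complete growth medium, washed in cold binding buffer (PBS with 2 mg/mL BSA). Cells at 1 × 10⁷ cells/mL incubated with 0.1 nM [¹²⁵I]-SDF-1 for 2 h on ice with agitation. Bound and free separated by centrifugation through oil cushion, gamma counting. IC50 from at least three independent experiments, mean with SD.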

[2] = target: T1, C-X-C chemokine receptor type 4; assay: Inhibition of [125I]SDF-1 binding to C-X-C chemokine receptor type 4 (CXCR4) expressed in CHO cells; range = 1-10 uM; type: cell-based; in short: as §1

T1 sequence (P61073 whole entry): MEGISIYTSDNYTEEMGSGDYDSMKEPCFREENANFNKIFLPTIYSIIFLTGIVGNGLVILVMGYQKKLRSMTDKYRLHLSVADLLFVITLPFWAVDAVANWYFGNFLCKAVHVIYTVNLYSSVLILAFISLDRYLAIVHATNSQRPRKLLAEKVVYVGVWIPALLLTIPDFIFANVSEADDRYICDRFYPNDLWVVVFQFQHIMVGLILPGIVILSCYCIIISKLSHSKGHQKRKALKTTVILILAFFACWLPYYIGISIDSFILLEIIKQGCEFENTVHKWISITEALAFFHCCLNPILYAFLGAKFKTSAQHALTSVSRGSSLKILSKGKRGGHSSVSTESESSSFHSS

| IC50 [1] | Structure (SMILES) | other results |
| --- | --- | --- |
| 0.53 µM | N=C(N)NCCC[C@@H]1NC(=O)[C@@H](NC(=O)CCNC(=N)N)CSSC[C@H](C(=O)NCCc2ccc(O)cc2)NC(=O)[C@H](Cc2ccc3ccccc3c2)NC1=O | – |
| 0.17 µM | N=C(N)NCCC[C@@H]1NC(=O)[C@@H](CCC(N)=O)NC(=O)[C@@H](Cc2ccc(O)cc2)NC(=O)CNC(=O)[C@H](Cc2ccc3ccccc3c2)NC1=O | – |
| 1 µM | N=C(N)NCCCN[C@H]1CSSC[C@H](C(=O)NCCc2ccc(O)cc2)NC(=O)[C@H](Cc2ccc3ccccc3c2)NC(=O)[C@H](CCCNC(=N)N)NC1=O | – |

More lines, now with the values behind:

| Structure (SMILES) | IC50 [1] | other results |
| --- | --- | --- |
| N=C(N)NCCC[C@@H]1NC(=O)[C@@H]2CCCN2C(=O)[C@@H](Cc2ccc(O)cc2)NC(=O)CNC(=O)[C@H](Cc2ccc3ccccc3c2)NC1=O | 1.6 µM | – |
| N=C(N)NCCC(=O)N[C@H]1C/C=C\C[C@H](C(=O)NCCc2ccc(O)cc2)NC(=O)[C@H](Cc2ccc3ccccc3c2)NC(=O)[C@H](CCCN=C(N)N)NC1=O | – | IC50 [2]: 10 µM |
| CN1C(=O)[C@@H](NC(=O)CCN=C(N)N)CSSC[C@H](C(=O)NCCc2ccc(O)cc2)NC(=O)[C@H](Cc2ccc3ccccc3c2)NC(=O)[C@@H]1CCCN=C(N)N | > 10 µM | – |
| N=C(N)NCCC[C@@H]1NC(=O)[C@H](Cc2ccc(O)cc2)NC(=O)/C=C\[C@@H](Cc2ccc3ccccc3c2)NC(=O)[C@@H](CCCNC(=N)N)NC1=O | – | IC50 ([1]; cho): > 1 µM |
| N=C(N)NCCC[C@@H]1NC(=O)[C@@H](CCC(=O)O)NC(=O)[C@@H](Cc2ccc(O)cc2)NC(=O)CNC(=O)[C@H](Cc2ccc3ccccc3c2)NC1=O | 0.61 µM | – |
| N=C(N)NCCC[C@H]1NC(=O)[C@@H](CCCN=C(N)N)NC(=O)[C@H](Cc2ccc(O)cc2)NC(=O)/C=C\[C@@H](Cc2ccc3ccccc3c2)NC1=O | – | IC50 ([1]; cho): > 1 µM |
| N=C(N)NCCC[C@@H]1NC(=O)[C@H]2CCCN2C(=O)[C@@H](Cc2ccc(O)cc2)NC(=O)CNC(=O)[C@H](Cc2ccc3ccccc3c2)NC1=O | 0.42 µM | – |
